From ChEMBL document CHEMBL1275547, “KHM-1, a novel plasmid-mediated metallo-beta-lactamase from a Citrobacter freundii clinical isolate” (2008)
Values after ≈ are worked out from the molar mass of the structure shown. Active and inactive are the calls of the source. The rule behind the calls is not given here.

Legend:
[1] = test system: Escherichia coli; assay: Antibacterial activity against Escherichia coli JM109 by microdilution method; type: functional
How it was run: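 Microdilution β-lactam susceptibility in E. coli JM109, the host strain for recombinant plasmids such as the pHSG396-based blaKHM-1 clone.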

[2] = test system: Escherichia coli; assay: Antibacterial activity against Escherichia coli JM109 harboring recombinant pKHM-1 by microdilution method; type: functional
[3] = test system: Escherichia coli; assay: Antibacterial activity against Escherichia coli K-12 W1895 by microdilution method; type: functional
How it was run: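 Microdilution β-lactam MICs in E. coli K-12 W1895, the conjugation recipient. Transconjugants carrying the natural blaKHM-1 plasmid were selected on Penassay agar with rifampin (200 μg/ml) and moxalactam (16 μg/ml).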

[4] = test system: Escherichia coli; assay: Antibacterial activity against Escherichia coli K-12 W1895 transconjugant harboring pCF243 by microdilution method; type: functional
[5] = test system: Escherichia coli; assay: Ratio of Kcat to Km for Escherichia coli JM109 harboring recombinant pKHM-1 Beta-lactamase KHM-1 assessed as compound hydrolysis by UV-visible spectrophotometry
How it was run: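 KHM-1 was purified from E. coli JM109(pKHM-1) on HiTrap Q and Superdex 200 columns, with fractions tracked by 100 μM nitrocefin hydrolysis. Protein was measured by BCA. Hydrolysis was followed spectrophotometrically in 50 mM phosphate pH 7.0 at 25°C under initial-rate conditions. Km and kcat came from Lineweaver-Burk plots as means of three independent experiments, and kcat/Km was calculated from them.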

[6] = test system: Escherichia coli; settings: JM109
[7] = test system: Escherichia coli; assay: Antibacterial activity against Escherichia coli K-12 W1895 by microdilution method in presence of Sulbactam; type: functional
How it was run: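 β-Lactam susceptibility was measured by microdilution. Ampicillin was tested combined with sulbactam at a fixed 2:1 ampicillin:sulbactam ratio. The E. coli K-12 W1895 strain served as the recipient strain in the conjugation experiments.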

[8] = test system: Citrobacter freundii; assay: Antibacterial activity against Citrobacter freundii KHM243 clinical isolate by microdilution method; type: functional
[9] = test system: Citrobacter freundii; assay: Antibacterial activity against Citrobacter freundii KHM243 clinical isolate by microdilution method in presence of Sulbactam; type: functional
How it was run: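 Broth microdilution susceptibility of C. freundii KHM243, a urinary isolate from a catheter-associated UTI patient (1997). Ampicillin was tested with sulbactam at a fixed ampicillin:sulbactam ratio of 2:1.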

[10] = test system: Escherichia coli; assay: Antibacterial activity against Escherichia coli JM109 harboring recombinant pKHM-1 by microdilution method in presence of Sulbactam; type: functional
How it was run: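 Broth microdilution MIC of ampicillin-sulbactam, combined at a 2:1 ampicillin:sulbactam ratio. The host is E. coli JM109 carrying pKHM-1, a recombinant pHSG396 clone of an EcoRI fragment of pCF243 bearing blaKHM-1, selected on agar with moxalactam (1 μg/ml).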

[11] = test system: Escherichia coli; assay: Antibacterial activity against Escherichia coli K-12 W1895 transconjugant harboring pCF243 by microdilution method in presence of Sulbactam; type: functional
How it was run: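 Broth microdilution MIC of ampicillin-sulbactam, combined at a 2:1 ampicillin:sulbactam ratio. The host is an E. coli K-12 W1895 transconjugant carrying the natural blaKHM-1 plasmid pCF243 from C. freundii KHM243, selected on Penassay broth agar with rifampin (200 μg/ml) and moxalactam.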

[12] = test system: Escherichia coli; assay: Antibacterial activity against Escherichia coli JM109 by microdilution method in presence of Sulbactam; type: functional
How it was run: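 Microdilution β-lactam susceptibility in E. coli JM109, the host for recombinant plasmids including the pHSG396 construct carrying blaKHM-1. Sulbactam was paired with ampicillin at a fixed 2:1 ampicillin-to-sulbactam ratio.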

[13] = test system: Escherichia coli; settings: JM109; remark: listed apart in the source

Compound | MIC [1] [µg/mL] | MIC [2] [µg/mL] | MIC [3] [µg/mL] | MIC [4] [µg/mL] | kcat/Km [5] [×10⁴ /M/s] | Km [6] [µM] | kcat [6] [s⁻¹] | MIC [7] [µg/mL] | MIC [8] [µg/mL] | MIC [9] [µg/mL] | MIC [10] [µg/mL] | MIC [11] [µg/mL] | MIC [12] [µg/mL] | Km [13] | kcat [13]
CO/N=C(\C(=O)N[C@@H]1C(=O)N2C(C(=O)[O-])=C(C[N+]3(C)CCCC3)CS[C@H]12)c1csc(N)n1 | 0.004 (≈ 0.00832 µM) | 64 | 0.002 (≈ 0.00416 µM) | > 512 | – | – | – | – | – | – | – | – | – | – | –
CC1(C)S[C@@H]2[C@H](NC(=O)Cc3ccccc3)C(=O)N2[C@H]1C(=O)O | – | – | – | – | 1.7 | 1340 | 23 | – | – | – | – | – | – | – | –
CC1(C)S[C@@H]2[C@H](NC(=O)[C@H](N)c3ccccc3)C(=O)N2[C@H]1C(=O)O [AMPICILLIN] | 1 (≈ 2.86 µM) | 16 | 8 (≈ 22.9 µM) | 64 (≈ 183 µM) | 1.9 | 978 | 19 | 1 | 256 (≈ 733 µM) | 64 | 16 | 64 | 0.5 | – | –
C[C@H]1[C@H](NC(=O)/C(=N\OC(C)(C)C(=O)O)c2csc(N)n2)C(=O)N1S(=O)(=O)O [AZTREONAM] | – | 0.063 | 0.031 (≈ 0.0712 µM) | 0.063 (≈ 0.145 µM) | – | – | – | – | – | – | – | – | – | inactive | inactive
NC(=O)OC[C@@H]1[C@H](NC(=O)/C(=N\OCC(=O)O)c2csc(N)n2)C(=O)N1S(=O)(=O)O [CARUMONAM] | 0.031 (≈ 0.0665 µM) | 0.063 | 0.031 (≈ 0.0665 µM) | 0.125 (≈ 0.268 µM) | – | – | – | – | 0.25 (≈ 0.536 µM) | – | – | – | – | – | –
CCN1CCN(C(=O)N[C@@H](C(=O)N[C@]2(OC)C(=O)N3C(C(=O)O)=C(CSc4nnnn4C)CS[C@@H]32)[C@H](C)O)C(=O)C1=O [CEFBUPERAZONE] | 0.031 (≈ 0.0494 µM) | 512 | 0.063 (≈ 0.1 µM) | 256 (≈ 408 µM) | – | – | – | – | 128 (≈ 204 µM) | – | – | – | – | – | –
CO[C@@]1(NC(=O)CSCC#N)C(=O)N2C(C(=O)O)=C(CSc3nnnn3C)CS[C@@H]21 [CEFMETAZOLE] | 0.25 (≈ 0.53 µM) | > 512 | 0.5 (≈ 1.06 µM) | 512 (≈ 1090 µM) | – | – | – | – | 512 (≈ 1090 µM) | – | – | – | – | – | –
CO[C@@]1(NC(=O)CSC[C@@H](N)C(=O)O)C(=O)N2C(C(=O)O)=C(CSc3nnnn3C)CS[C@@H]21 [CEFMINOX] | 0.25 (≈ 0.481 µM) | 512 | 0.125 (≈ 0.241 µM) | > 512 | – | – | – | – | 512 (≈ 985 µM) | – | – | – | – | – | –
CO/N=C(\C(=O)N[C@@H]1C(=O)N2C(C(=O)O)=C(COC(C)=O)CS[C@H]12)c1csc(N)n1 [CEFOTAXIME] | 0.004 (≈ 0.00878 µM) | 128 | 0.008 (≈ 0.0176 µM) | > 512 | – | 13 | 2180 | – | 64 (≈ 141 µM) | – | – | – | – | – | –
CO[C@@]1(NC(=O)C2SC(=C(C(N)=O)C(=O)O)S2)C(=O)N2C(C(=O)O)=C(CSc3nnnn3C)CS[C@@H]21 (some centres not stated) [CEFOTETAN] | 0.031 (≈ 0.0539 µM) | > 512 | 0.125 (≈ 0.217 µM) | 512 (≈ 889 µM) | – | – | – | – | 128 (≈ 222 µM) | – | – | – | – | – | –
